Results reported in ChEMBL document CHEMBL2176871, “Development of ligands at γ-aminobutyrric acid type A (GABAA) receptor subtype as new agents for pain relief” (Bioorg Med Chem, 2011).
The source made the active and inactive calls.

Legend:
[1] = system: Mus musculus; assay: Antihyperalgesic activity Swiss albino mouse […] assessed as licking latency time at 30 mg/kg, po after 45 mins by hot plate test (reference value: 17.1 +/- 0.71 secs); assay type: functional
How it was run: (§1)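 Hot plate at 52.5 ± 0.1 °C in non-diabetic male Swiss mice. Latency to licking of fore or hind paws was timed before dosing and every 15 min up to 60 min after oral dosing. Mice with pretest latencies below 12 s or above 18 s were excluded. Cut-off was 45 s.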

[2] = system: Rattus norvegicus; assay: Toxicity in Sprague-Dawley rat mononeuropathy pain model assessed as effect on contralateral paw pressure at 30 mg/kg, po after 15 mins by paw pressure test; assay type: organism-based; set-up: dose 30 mg/kg, route oral; conditions: in vivo, 0.25 h
How it was run: (§2)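 Same sciatic-ligation rat model, 14 days after surgery. Threshold measured on the non-operated contralateral hind paw by analgesimeter at 32 g/s; first-struggle endpoint; 250 g cut-off; pretest rats outside 40–75 g rejected. Compound given po in 10 ml/kg; readings at 15, 30 and 45 min.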

[3] = system: Rattus norvegicus; assay: Antinociceptive activity in Sprague-Dawley rat mononeuropathy pain model assessed as increase in injured paw pressure at 30 mg/kg, po after 30 mins by paw pressure test relative to non-treated control; assay type: functional
How it was run: (§3)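 Chronic constriction injury: loose ligatures placed on the common sciatic nerve under chloral hydrate; contralateral sham dissection. Tested 14 days after surgery. Paw pressure applied at 32 g/s; threshold taken as the force causing the first struggle; cut-off 250 g; pretest outliers (<40 g or >75 g) excluded. Oral dosing in 10 ml/kg; read at 15, 30 and 45 min; compared with a CMC-treated group.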

[4] = system: Mus musculus; assay: Antihyperalgesic activity against streptozotocin-induced hyperalgesia in Swiss albino mouse […] assessed as licking latency time at 30 mg/kg, po after 30 mins by hot plate test (reference value: 9.7 +/- 0.8 secs); assay type: functional
[5] = system: Mus musculus; assay: Antihyperalgesic activity Swiss albino mouse […] assessed as licking latency time at 30 mg/kg, po after 15 mins by hot plate test (reference value: 17.1 +/- 0.71 secs); assay type: functional; how it was run: as §1
[6] = system: Rattus norvegicus; assay: Antinociceptive activity in Sprague-Dawley rat mononeuropathy pain model assessed as increase in injured paw pressure at 30 mg/kg, po after 15 mins by paw pressure test relative to non-treated control; assay type: functional; how it was run: as §3
[7] = organism: Bos taurus; assay: Displacement of [3H]Ro151788 from GABA(A)/BzR in bovine cerebral cortex membrane at 10 uM; assay type: cell membranes
How it was run: (§4)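 Bovine cerebral cortex membranes in 50 mM Tris-citrate pH 7.4; [3H]flumazenil displacement. Compounds first tested at a fixed 10 µM; Ki determined only when inhibition exceeded 80%, using at least six concentrations. Five experiments run in triplicate; IC50 obtained by iterative curve fitting and converted to Ki with the Cheng–Prusoff equation.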

[8] = system: Mus musculus; assay: Antihyperalgesic activity against streptozotocin-induced hyperalgesia in Swiss albino mouse […] assessed as licking latency time at 30 mg/kg, po after 15 mins by hot plate test (reference value: 9.7 +/- 0.8 secs); assay type: functional
[9] = system: Rattus norvegicus; assay: Antinociceptive activity in Sprague-Dawley rat mononeuropathy pain model assessed as increase in injured paw pressure at 30 mg/kg, po after 45 mins by paw pressure test relative to non-treated control; assay type: functional; how it was run: as §3
[10] = system: Mus musculus; assay: Antihyperalgesic activity against streptozotocin-induced hyperalgesia in Swiss albino mouse […] assessed as licking latency time at 30 mg/kg, po after 60 mins by hot plate test (reference value: 9.7 +/- 0.8 secs); assay type: functional
[11] = system: Mus musculus; assay: Anxiolytic-like activity in Swiss albino mouse at 30 mg/kg, po after 30 mins by light/dark box test; assay type: functional, organism-based; set-up: dose 30 mg/kg
How it was run: (§5)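 Male Swiss mice tested in a two-compartment light/dark box. Transfers between compartments and time spent in the lit side recorded. Compound given po 30 min before testing, in 10 ml/kg; flumazenil given i.p. for antagonism; 8 mice per group.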

[12] = system: Mus musculus; assay: Antihyperalgesic activity against streptozotocin-induced hyperalgesia in Swiss albino mouse […] assessed as licking latency time at 30 mg/kg, po after 45 mins by hot plate test (reference value: 9.7 +/- 0.8 secs); assay type: functional
[13] = system: Mus musculus; assay: Antihyperalgesic activity Swiss albino mouse […] assessed as licking latency time at 30 mg/kg, po after 30 mins by hot plate test (reference value: 17.1 +/- 0.71 secs); assay type: functional; how it was run: as §1
[14] = system: Mus musculus; assay: Anticonvulsant activity in Swiss albino mouse […] assessed as protection against intraperitoneally administered pentylenetetrazol-induced seizures at 30 mg/kg, po after 30 mins; assay type: functional
How it was run: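 Male Swiss albino mice. Compounds given po and PTZ 90 mg/kg injected 30 min later; PTZ was dissolved in 0.9% NaCl saline. Clonic generalized convulsions were recorded over 30 min. Each value is the mean of 10 mice. The methods give the PTZ route as s.c. and the table footnote gives it as ip.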

[15] = system: Mus musculus; assay: Analgesic activity in Swiss albino mouse abdominal constriction model assessed as decrease in number of acetic acid-induced writhing at 30 to 60 mg/kg, po after 30 mins; assay type: functional, organism-based; conditions: Abdomen
How it was run: (§6)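 Male Swiss albino mice (23–30 g). Compounds given po in 1% CMC vehicle 30 min before the test. Acetic acid 0.6% injected i.p. at 10 ml/kg. Stretching movements were counted for 10 min, starting 5 min after the acetic acid injection. 8–15 mice per group.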

[16] = Displacement of [3H]Ro151788 from GABA(A)/BzR in bovine cerebral cortex membrane; assay type: cell membranes, Bos taurus; how it was run: as §4
[17] = system: Rattus norvegicus; assay: Toxicity in Sprague-Dawley rat mononeuropathy pain model assessed as effect on contralateral paw pressure at 30 mg/kg, po after 30 mins by paw pressure test; assay type: organism-based; set-up: dose 30 mg/kg, route oral; conditions: in vivo, 0.5 h; how it was run: as §2
[18] = system: Mus musculus; assay: Antihyperalgesic activity Swiss albino mouse […] assessed as licking latency time at 30 mg/kg, po after 60 mins by hot plate test (reference value: 17.1 +/- 0.71 secs); assay type: functional; how it was run: as §1
[19] = system: Rattus norvegicus; assay: Toxicity in Sprague-Dawley rat mononeuropathy pain model assessed as effect on contralateral paw pressure at 30 mg/kg, po after 45 mins by paw pressure test; assay type: organism-based; set-up: dose 30 mg/kg, route oral; conditions: in vivo, 0.75 h; how it was run: as §2
[20] = system: Mus musculus; assay: Antihyperalgesic activity Swiss albino mouse […] assessed as licking latency time at 30 mg/kg, po after 60 mins by hot plate test (reference value: 14.9 +/- 1.1 secs); assay type: functional; how it was run: as §1
[21] = system: Rattus norvegicus; assay: Toxicity in Sprague-Dawley rat mononeuropathy pain model assessed as effect on contralateral paw pressure at 3 mg/kg, po after 45 mins by paw pressure test; assay type: organism-based; set-up: dose 3 mg/kg, route oral; conditions: in vivo, 0.75 h; how it was run: as §2
[22] = system: Mus musculus; assay: Antihyperalgesic activity against streptozotocin-induced hyperalgesia in Swiss albino mouse […] assessed as licking latency time at 30 mg/kg, po after 60 mins by hot plate test (reference value: 10.4 +/- 0.8 secs); assay type: functional
[23] = system: Mus musculus; assay: Antihyperalgesic activity against streptozotocin-induced hyperalgesia in Swiss albino mouse […] assessed as licking latency time at 30 mg/kg, po after 30 mins by hot plate test (reference value: 10.4 +/- 0.8 secs); assay type: functional
[24] = system: Mus musculus; assay: Antihyperalgesic activity Swiss albino mouse […] assessed as licking latency time at 30 mg/kg, po after 45 mins by hot plate test (reference value: 14.9 +/- 1.1 secs); assay type: functional; how it was run: as §1
[25] = system: Rattus norvegicus; assay: Antinociceptive activity in Sprague-Dawley rat mononeuropathy pain model assessed as increase in injured paw pressure at 10 mg/kg, po after 15 mins by paw pressure test relative to non-treated control; assay type: functional; how it was run: as §3
[26] = system: Mus musculus; assay: Antihyperalgesic activity Swiss albino mouse […] assessed as licking latency time at 30 mg/kg, po after 30 mins by hot plate test (reference value: 14.9 +/- 1.1 secs); assay type: functional; how it was run: as §1
[27] = system: Rattus norvegicus; assay: Toxicity in Sprague-Dawley rat mononeuropathy pain model assessed as effect on contralateral paw pressure at 10 mg/kg, po after 30 mins by paw pressure test; assay type: organism-based; set-up: dose 10 mg/kg, route oral; conditions: in vivo, 0.5 h; how it was run: as §2
[28] = system: Rattus norvegicus; assay: Antinociceptive activity in Sprague-Dawley rat mononeuropathy pain model assessed as increase in injured paw pressure at 3 mg/kg, po after 30 mins by paw pressure test relative to non-treated control; assay type: functional; how it was run: as §3
[29] = system: Rattus norvegicus; assay: Toxicity in Sprague-Dawley rat mononeuropathy pain model assessed as effect on contralateral paw pressure at 3 mg/kg, po after 15 mins by paw pressure test; assay type: organism-based; set-up: dose 3 mg/kg, route oral; conditions: in vivo, 0.25 h; how it was run: as §2
[30] = system: Rattus norvegicus; assay: Antinociceptive activity in Sprague-Dawley rat mononeuropathy pain model assessed as increase in injured paw pressure at 10 mg/kg, po after 30 mins by paw pressure test relative to non-treated control; assay type: functional; how it was run: as §3
[31] = system: Rattus norvegicus; assay: Toxicity in Sprague-Dawley rat mononeuropathy pain model assessed as effect on contralateral paw pressure at 10 mg/kg, po after 45 mins by paw pressure test; assay type: organism-based; set-up: dose 10 mg/kg, route oral; conditions: in vivo, 0.75 h; how it was run: as §2
[32] = system: Rattus norvegicus; assay: Toxicity in Sprague-Dawley rat mononeuropathy pain model assessed as effect on contralateral paw pressure at 10 mg/kg, po after 15 mins by paw pressure test; assay type: organism-based; set-up: dose 10 mg/kg, route oral; conditions: in vivo, 0.25 h; how it was run: as §2
[33] = system: Mus musculus; assay: Analgesic activity in Swiss albino mouse abdominal constriction model assessed as decrease in number of acetic acid-induced writhing at 10 to 30 mg/kg, po after 30 mins; assay type: functional, organism-based; conditions: Abdomen; how it was run: as §6
[34] = system: Rattus norvegicus; assay: Antinociceptive activity in Sprague-Dawley rat mononeuropathy pain model assessed as increase in injured paw pressure at 3 mg/kg, po after 15 mins by paw pressure test relative to non-treated control; assay type: functional; how it was run: as §3
[35] = system: Mus musculus; assay: Antihyperalgesic activity against streptozotocin-induced hyperalgesia in Swiss albino mouse […] assessed as licking latency time at 30 mg/kg, po after 15 mins by hot plate test (reference value: 10.4 +/- 0.8 secs); assay type: functional
[36] = system: Mus musculus; assay: Anxiolytic-like activity in Swiss albino mouse at 10 mg/kg, po after 30 mins by light/dark box test; assay type: functional, organism-based; set-up: dose 10 mg/kg; how it was run: as §5
[37] = system: Mus musculus; assay: Antihyperalgesic activity against streptozotocin-induced hyperalgesia in Swiss albino mouse […] assessed as licking latency time at 30 mg/kg, po after 45 mins by hot plate test (reference value: 10.4 +/- 0.8 secs); assay type: functional
[38] = system: Rattus norvegicus; assay: Antinociceptive activity in Sprague-Dawley rat mononeuropathy pain model assessed as increase in injured paw pressure at 10 mg/kg, po after 45 mins by paw pressure test relative to non-treated control; assay type: functional; how it was run: as §3
[39] = system: Rattus norvegicus; assay: Antinociceptive activity in Sprague-Dawley rat mononeuropathy pain model assessed as increase in injured paw pressure at 3 mg/kg, po after 45 mins by paw pressure test relative to non-treated control; assay type: functional; how it was run: as §3
[40] = system: Mus musculus; assay: Antihyperalgesic activity Swiss albino mouse […] assessed as licking latency time at 30 mg/kg, po after 15 mins by hot plate test (reference value: 14.9 +/- 1.1 secs); assay type: functional; how it was run: as §1
[41] = system: Rattus norvegicus; assay: Toxicity in Sprague-Dawley rat mononeuropathy pain model assessed as effect on contralateral paw pressure at 3 mg/kg, po after 30 mins by paw pressure test; assay type: organism-based; set-up: dose 3 mg/kg, route oral; conditions: in vivo, 0.5 h; how it was run: as §2

`Cc1cnn2c1n[n+]([O-])c1ccc(NCc3ccccc3)cc12` showed a Time [1] of 18.3 s, an Activity [2] of 61.5 g and an Activity [3] of 27 g. For the same compound, the Time [4] was 11.3 s, the Time [5] was 6.8 s and the Activity [6] was 27.4 g. For the same compound, the inhibition [7] was greater than 80%, the Time [8] was 9.6 s and the Activity [9] was 28.5 g. For the same compound, the Time [10] was 11.7 s, the Activity [11] was “Active” and the Time [12] was 10.2 s. The Time [13] was 18.2 s, the Activity [14] was 10% and the Activity [15] was “inactive”. The Ki [16] was 2.58 nM, the Activity [17] was 63.2 g and the Time [18] was 17.8 s. It also gave an Activity [19] of 62.5 g.
For `[O-][n+]1nc2c(I)cnn2c2cc(NCc3ccccc3)ccc21`, the Time [20] was 16.3 s, the Activity [21] was 60.7 g and the Activity [2] was 61.7 g. For the same compound, the Activity [3] was 42.3 g, the Time [22] was 17.9 s and the Activity [6] was 46.4 g. It also gave an inhibition [7] greater than 80%, a Time [23] of 16.4 s and a Time [24] of 15.8 s. The Activity [25] was 49.5 g, the Activity [9] was 38.1 g and the Time [26] was 16.9 s. The Activity [27] was 61.5 g, the Activity [28] was 33.8 g and the Activity [29] was 62.3 g. For the same compound, the Activity [30] was 44.8 g, the Activity [31] was 61.2 g and the Activity [32] was 64.8 g. For the same compound, the Activity [33] was “inactive”, the Activity [14] was 10% and the Activity [34] was 41.4 g. The Ki [16] was 0.109 nM, the Time [35] was 16.6 s and the Activity [36] was “Active”. The Activity [17] was 58.9 g, the Time [37] was 17.3 s and the Activity [38] was 36.7 g. It also gave an Activity [39] of 31.2 g, a Time [40] of 16.3 s and an Activity [41] of 59.5 g. It also gave an Activity [19] of 62.2 g.
